From PMC12578630 (Nature Microbiology, 2025)
≈ marks a conversion by molar mass, not a printed value. Read-outs that look alike come from different tables or passages of the source.

Assays:
MRSA QLH-2022-718 = assay: Bacterial resistance development, serial passage; assay type: cell-based, Staphylococcus aureus; details: for MIC: Staphylococcus aureus, MRSA
[1] = Histologic changes in the kidney and colon; assay type: in vivo, mouse; details: H&E, infected and treated mice
How it was run: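 Tissue fixed in 4% paraformaldehyde for at least 24 h, dehydrated through graded ethanol, cleared in xylene, paraffin-embedded. Sections cut at 4 μm, dried at 60 °C, dewaxed and rehydrated. Stained with haematoxylin (3–5 min), differentiated and blued, counterstained with eosin (15 s), then dehydrated, cleared and mounted in neutral balsam. Imaged by light microscopy.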

CRAB QLH-2022-637 = assay: Bacterial resistance development, serial passage; assay type: cell-based, Acinetobacter baumannii; details: serial passage at 0.5-fold MIC

Compound	MIC (MRSA QLH-2022-718; read-out: MIC after 18 passages)	MIC (MRSA QLH-2022-718; read-out: MIC at the first passage)	fold increase in MIC after 18 passages (MRSA QLH-2022-718; serial passage at 0.5-fold MIC)	kidney tissue histology, in words [1]	fold increase in MIC after 20 passages (CRAB QLH-2022-637)
CN[C@H](CC(C)C)C(=O)N[C@H]1C(=O)N[C@@H](CC(N)=O)C(=O)N[C@H]2C(=O)N[C@H]3C(=O)N[C@H](C(=O)N[C@H](C(=O)O)c4cc(O)cc(O)c4-c4cc3ccc4O)[C@H](O)c3ccc(c(Cl)c3)Oc3cc2cc(c3O[C@@H]2O[C@H](CO)[C@@H](O)[C@H](O)[C@H]2O[C@H]2C[C@](C)(N)[C@H](O)[C@H](C)O2)Oc2ccc(cc2Cl)[C@H]1O [vancomycin]	≥ 64 µg/mL	0.5 µg/mL (≈ 0.345 µM)	≥ 128 fold	histopathological changes: cytoplasmic rarefaction and pale staining	
polymyxin B				A small amount of venous stasis	32 fold
